Compounds with a hit are over-represented: about 3.7% of the library has one in this group of screens.
KCNQ1 inh = blocks the human KCNQ1 potassium channel; 310,000 compounds, 1.3% hits; AID 2642; CHO-K1 KCNQ1, FluxOR thallium flux fluorescence; active compounds read high; B-score at 10 µM;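 active = compounds whose thallium flux B-score, printed positive for inhibition, exceeds three library SD while starting fluorescence stays within three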;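 note: channel opened by potassium depolarization with thallium stimulus after 20 min compound exposure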
Target sequence (P51787 whole entry, looked up): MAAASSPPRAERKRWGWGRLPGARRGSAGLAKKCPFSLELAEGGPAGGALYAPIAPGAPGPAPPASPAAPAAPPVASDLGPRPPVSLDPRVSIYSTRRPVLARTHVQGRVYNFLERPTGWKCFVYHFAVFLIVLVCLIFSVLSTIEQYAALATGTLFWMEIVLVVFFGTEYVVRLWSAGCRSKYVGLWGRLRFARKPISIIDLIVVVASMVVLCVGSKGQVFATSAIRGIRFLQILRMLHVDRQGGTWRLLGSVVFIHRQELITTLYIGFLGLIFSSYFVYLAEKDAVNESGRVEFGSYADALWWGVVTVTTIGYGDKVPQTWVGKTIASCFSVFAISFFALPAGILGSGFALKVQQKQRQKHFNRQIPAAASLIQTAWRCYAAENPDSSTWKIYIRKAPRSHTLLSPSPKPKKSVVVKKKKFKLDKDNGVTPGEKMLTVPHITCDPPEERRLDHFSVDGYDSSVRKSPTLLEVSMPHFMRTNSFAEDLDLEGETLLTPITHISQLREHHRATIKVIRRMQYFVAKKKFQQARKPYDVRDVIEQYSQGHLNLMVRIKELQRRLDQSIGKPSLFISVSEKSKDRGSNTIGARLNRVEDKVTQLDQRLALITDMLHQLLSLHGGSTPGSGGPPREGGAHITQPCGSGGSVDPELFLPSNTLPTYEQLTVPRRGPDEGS
Kir21 block = blocks the mouse Kir2.1 inward-rectifier potassium channel | B-score at 10 µM | HEK293-Kir2.1, FluxOR thallium flux fluorescence; active compounds read low | 310,000 compounds, 0.85% hits | P35561;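 active = fluorescence ratio B-score at or below minus 3 SD of library scores, with starting-brightness B-score within 2 SD, cut at about -4.2 in these data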;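 note: channel flux triggered by added potassium and thallium sulfate stimulus; B-score of peak minus minimum fluorescence over baseline after thallium stimulus; more negative B-score means stronger Kir2.1 block with less thallium influx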
KCNK3 block = human KCNK3 channel inhibition, primary screen | CHO-KCNK3 thallium flux, FluxOR fluorescence; active compounds read low | 340,000 compounds, 0.84% hits | B-score at 10 µM;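 active = B-score under library mean minus 4 SD, starting fluorescence ratio at most library mean plus 5 SD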;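 note: more negative B-score means stronger inhibition of thallium flux through KCNK3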
hERG rescue = shields human hERG channel from block by proarrhythmic agents | 310,000 compounds, 0.51% hits | activation (rescue from dofetilide block), less the hit threshold, % at 10 µM | Q12809 | CHO-hERG, FluxOR thallium flux, dofetilide IC70 present;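 active = activation above the mean of controls blocked by dofetilide plus 5 SD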;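 note: thallium influx through hERG after potassium depolarization seen as dye fluorescence rise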
KCNQ1 act = human KCNQ1 channel potentiation or activation; P51787; CHO-K1 KCNQ1, thallium flux FluxOR fluorescence; active compounds read high; B-score at 10 µM; 310,000 compounds, 0.35% hits; AID 2648;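 active = fluorescence ratio B-score, a plate-corrected score, at least three library SD, with initial intensity B-score within 5 SD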
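Assay system: CHO-K1 cells stably expressing KCNQ1; Medium: assay buffer with matched DMSO; Also added: K+/Tl+ depolarizing stimulus; Dosing: single dose; Timing: dye 90 min, compound 20 min, room temperature; Measured by: kinetic FluxOR thallium fluorescence, 10-s 1-Hz baseline, 110-s post-stimulus read; Read-out: peak-minus-minimum fluorescence over initial fluorescence, negative-control normalized, B-scored.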
KCNK9 inh = inhibitors of human KCNK9 two-pore domain potassium channel; Q9NPC2; HEK293 KCNK9, FluxOR thallium flux fluorescence; active compounds read low; B-score at 10 µM; 310,000 compounds, 1.2% hits; AID 488922;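 active = ratio B-score over 3 SD below the library mean, with starting fluorescence within 5 SD of its mean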;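 note: negative B-score means less thallium flux so channel inhibition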
KCNK9 block conf = human KCNK9 inhibitor confirmation; shares compounds with KCNK9 inh; HEK293 KCNK9 cells, FluxOR thallium flux fluorescence; inhibition, % at 10 µM; 4,900 compounds, 43% hits; AID 492992;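 active = thallium signal inhibited by more than 5 SD of the compound-free buffer control wells, on both duplicate plates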;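 note: 0% = assay buffer control wells without compound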
Kir21 sel = mouse Kir2.1 off-target activity of KCNK9 modulators; shares compounds with KCNK9 inh; 4,900 compounds, 4% hits; inhibition, % at 10 µM; Kir2.1 cells, FluxOR thallium flux fluorescence;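 active = thallium signal drop more than 5 SD beyond the mean of the no-compound control wells, seen in both duplicate plates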;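 note: signal is fluorescence rise after thallium addition divided by baseline fluorescence; plate controls were assay buffer only for no effect and full block by chlorpromazine control for full effect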
HEK293 Tl ctr = second check of KCNK9 modulator effects in non-induced HEK293 cells; 4,900 compounds, 40% hits; inhibition, % at 10 µM; shares compounds with KCNK9 inh; FluxOR thallium flux;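 active = thallium signal drop beyond 5 SD of the untreated control mean, on both duplicate plates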;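 note: plate controls were buffer only IC0 wells for no effect and SID17386958 at its maximal inhibitory level for full effect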
The depositor's hits bear a star; i = inactive; · = not tested or not shown.

SMILES	KCNQ1 inh	Kir21 block	KCNK3 block	hERG rescue	KCNQ1 act	KCNK9 inh	KCNK9 block conf	Kir21 sel	HEK293 Tl ctr
Cc1cccc(Oc2nc(CN3CCOCC3)nc3sc4c(c23)CCCC4)c1	i	-0.61	i	-16	i	i	i	i	i
CCc1cccc(CC)c1NC(=S)NCC(c1cccnc1)N(C)C (stereo not given)	i	0.07	i	-6	i	i	·	·	·
CC(=O)c1ccccc1NC(=O)Cn1c(=O)cnc2ccccc21	i	-0.77	i	-6	i	i	·	·	·
CCOc1ccccc1NC(=O)C1C2CCC3C(CCC21)C3(Cl)Cl (stereo not given)	i	-0.87	i	-7	i	i	i	i	32%*
O=C(Nc1ccc(-c2nnc3n2CCCCC3)cc1)c1cc2ccccc2o1	i	0.54	i	-26	i	i	·	·	·
CCOc1ccc(CN(C)Cc2cc(=O)oc3c(C)c(C)ccc23)cc1OC	·	·	i	·	·	·	·	·	·
FC(F)(F)c1nnc(-c2ccccc2)nc1Sc1ccc(Cl)cc1	i	1.5	i	-18	i	i	i	i	i
O=C(NCc1ccncc1)c1cc(-c2ccc(Cl)cc2)oc1C(F)(F)F	i	-0.05	i	-9	i	i	·	·	·
Cc1oc(-c2cccc(C(F)(F)F)c2)nc1CN1CCN(c2ccccn2)CC1	i	-0.13	i	-18	i	i	i	i	i
CC[n+]1c(/C=C/c2ccc(OC(C)=O)c(OC)c2)ccc2ccccc21	i	-0.05	i	-11	i	i	·	·	·
Cc1cccc(C2NC(c3cccc(C)c3)C([N+](=O)[O-])C(C)(C)C2[N+](=O)[O-])c1 (stereo not given)	i	0.65	i	-1	i	i	i	i	i
O=C(O)c1ccc(-c2nc(-c3ccc(Cl)c(Cl)c3)cs2)cc1	i	3.1	i	-2	i	i	i	i	i
Cc1oc(-c2ccccc2)nc1CS(=O)CC(=O)NC1CCCC1 (stereo not given)	i	-1.1	i	-9	i	i	·	·	·
O=C(Nc1ccc2c(c1)N(S(=O)(=O)c1cccs1)CCC2)c1c(F)cccc1Cl	i	-0.15	i	-13	i	-11*	i	i	36%*
C/C(=N\NC(=S)NCCc1ccccc1)c1ccc(Cl)cc1Cl	i	0.3	i	-2	i	i	i	i	i
O=C(/C=C/c1ccccc1)NCCSc1ccc(Cl)cc1	i	0.12	i	-6	i	i	i	i	i
CC(C)Cn1c(N)c(C(=O)COC(=O)c2cc(F)cc(F)c2)c(=O)n(C)c1=O	i	-0.35	i	-20	i	i	·	·	·
Cc1cccc(Cl)c1NC(=S)NCCc1ccccn1	i	2.2	i	-5	i	-8.2*	44%*	i	28%*
Cc1nn(-c2ccccc2)c(Cl)c1/C=N/NC(=O)c1ccco1	i	-0.33	i	-4	i	-8.7*	50%*	i	28%*
Cc1ccc(NC(=O)CN(C)Cc2cccs2)cc1Cl	i	-1.4	i	-13	i	-16*	68%*	i	32%*
CC1CC(C)CN(C(=O)c2ccc3c(c2)N(Cc2ccccc2)CCS3)C1 (stereo not given)	i	-1.5	-12*	-7	i	-8.2*	51%*	i	34%*
CCCCCCCCC[n+]1cccc2c3ccccc3ccc21	i	-10*	i	-32	i	-17*	70%*	90%*	30%*
Cc1nn(C)c(C)c1NC(=O)CSc1nc(C2CC2)nc2c1cnn2-c1ccccc1	i	0.62	i	-16	i	i	·	·	·

High-throughput results from PubChem.
